Experiments:
A549 = assay: Antiproliferation activity against human A549 cells assessed as cell growth inhibition measured after 72 hrs by MTT assay; format: functional
Outline: (§1)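 Cells grown in RPMI-1640 with 10% FBS at 37 °C, 5% CO2, seeded at 4−7 × 10³ cells/well and left to adhere overnight. Exposed to a range of concentrations for 72 h, then MTT (2.5 mg/mL stock) added for 4 h. Formazan dissolved in DMSO and absorbance read at 570 nm. GI50 taken as the concentration giving 50% growth inhibition, reported as mean ± SD of at least three independent experiments.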

HCT-116 = assay: Antiproliferation activity against human HCT116 cells assessed as cell growth inhibition measured after 72 hrs by MTT assay; format: functional; outline: as §1
HepG2 [1] = assay: Antiproliferation activity against human HepG2 cells assessed as cell growth inhibition measured after 72 hrs by MTT assay; format: functional; outline: as §1
[2] = Inhibition of porcine brain tubulin polymerization measured every 60 sec for 60 mins in presence of GTP by fluorescence assay; set-up: species or system Sus scrofa
Outline: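 Fluorescence kit assay using 2 mg/mL porcine brain tubulin with 2 mM MgCl₂, 0.5 mM EGTA, 1 mM GTP and 15% glycerol. Compound at various concentrations preincubated 1 min at 37 °C before adding the tubulin mix. Read at ex 355/em 460 nm every 60 s for 60 min. IC50 is the concentration giving 50% inhibition at 60 min; mean ± SD of ≥3 independent experiments.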

[3] = Selectivity index, ratio of GI50 for cytotoxicity against human L02 cells to GI50 for antiproliferation activity against human HepG2 cells assessed as cell growth inhibition measured after 72 hrs by MTT assay; format: toxicity, cell-based; settings: L02 cells and HepG2 cells, read-out: RatioGI50
Outline: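 MTT assay: cells seeded 4–7 × 10³/well, adhered overnight, exposed to a concentration series for 72 h. MTT (2.5 mg/mL stock) added for 4 h, crystals dissolved in DMSO, absorbance read at 570 nm. GI50 is mean ± SD of ≥3 independent experiments. Selectivity = GI50 on normal LO2 / GI50 on HepG2. Resistance fold = GI50 on resistant cells / GI50 on sensitive cells.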

[4] = Cytotoxicity against human L02 cells assessed as assessed as cell growth inhibition measured after 72 hrs by MTT assay; format: cell-based
Outline: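 LO2 normal liver cells cultured in RPMI-1640/10% FBS at 37 °C, 5% CO2 and seeded at 4−7 × 10³ cells/well. Graded concentrations applied for 72 h, then MTT readout at 570 nm. GI50 is the concentration giving 50% growth inhibition, mean ± SD of at least three independent experiments.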

[5] = Resistance index, ratio of GI50 for antiproliferation activity against human A549/Taxol cells to GI50 for antiproliferation activity against human A549 cells assessed as cell growth inhibition measured after 72 hrs by MTT assay
[6] = Antiproliferation activity against human A549/Taxol cells assessed as cell growth inhibition measured after 72 hrs by MTT assay; format: functional; outline: as §1
HepG2 [7] = assay: Inhibition of cell migration in human HepG2 cells at 10 nM measured after 24 hrs by inverted light microscopy method based wound healing assay relative to control; format: functional
Outline: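 Confluent HepG2 monolayer (seeded 3 × 10⁵ cells/well) scratched with a pipette tip and washed with PBS. Incubated in serum-free DMEM with compound at 2.5, 5 or 10 nM for 24 h; CA-4 run in parallel, DMSO as vehicle. Wound imaged at 0 and 24 h by inverted microscope and compared with control.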

CCCOc1cc2c(cc1OCC(N)=O)-c1c(c(Nc3cccc(OCC)c3)nn1C)C2
GI50 (A549): 426 nM
GI50 (HCT-116): 230 nM
GI50 (HepG2 [1]): 55.6 nM
IC50 [2]: 11000 nM

CCOc1cccc(Nc2nn(C)c3c2Cc2cc(OCC)c(OCC(=O)O)cc2-3)c1
GI50 (A549): 8660 nM
GI50 (HCT-116): 1270 nM
GI50 (HepG2 [1]): 1640 nM
IC50 [2]: > 20000 nM

CCOc1cc2c(cc1OCCCN)-c1c(c(Nc3cccc(C(=O)CC)c3)nn1C)C2
GI50 (A549): 7.6 nM
GI50 (HCT-116): 4 nM
GI50 (HepG2 [1]): 2.1 nM
IC50 [2]: 3100 nM

CCNc1cccc(Nc2nn(C)c3c2Cc2cc(OCC)c(OCC(N)=O)cc2-3)c1
GI50 (A549): 356 nM
GI50 (HCT-116): 432 nM
GI50 (HepG2 [1]): 107 nM
IC50 [2]: 10800 nM

CCOc1cccc(Nc2nn(C)c3c2Cc2cc(OCC)c(OCCCNC(C)=O)cc2-3)c1
GI50 (A549): 935 nM
GI50 (HCT-116): 197 nM
GI50 (HepG2 [1]): 364 nM
IC50 [2]: > 20000 nM

CCOc1cc2c(cc1OCC(N)=O)-c1c(c(Nc3cccc(C#N)c3)nn1C)C2
GI50 (A549): 166 nM
GI50 (HCT-116): 361 nM
GI50 (HepG2 [1]): 66.9 nM
IC50 [2]: 9900 nM

CCOc1cc2c(cc1OCC(=O)NC)-c1c(c(Nc3cccc(C(=O)OC)c3)nn1C)C2
GI50 (A549): 78.1 nM
GI50 (HCT-116): 37.1 nM
GI50 (HepG2 [1]): 10.2 nM
IC50 [2]: 6300 nM

CCOC(=O)c1cccc(Nc2nn(C)c3c2Cc2cc(OCC)c(OCCCO)cc2-3)c1
GI50 (A549): 5.3 nM
GI50 (HCT-116): 7.7 nM
GI50 (HepG2 [1]): 3.3 nM
IC50 [2]: 3500 nM

CCOc1cc2c(cc1OCCCN)-c1c(c(Nc3cccc(C#N)c3)nn1C)C2
GI50 (A549): 20.8 nM
GI50 (HCT-116): 6.4 nM
GI50 (HepG2 [1]): 3.8 nM
IC50 [2]: 5700 nM

CCOc1cccc(Nc2nn(C)c3c2Cc2cc(OCc4ccc(OC)cc4)c(OCC(N)=O)cc2-3)c1
GI50 (A549): 3080 nM
GI50 (HCT-116): 16600 nM
GI50 (HepG2 [1]): 3070 nM
IC50 [2]: > 20000 nM

CCOC(=O)c1cccc(Nc2nn(C)c3c2Cc2cc(OCC)c(OCC(N)=O)cc2-3)c1
GI50 (A549): 12 nM
GI50 (HCT-116): 4.5 nM
GI50 (HepG2 [1]): 3.4 nM
IC50 [2]: 3900 nM

CCOc1cccc(Nc2nn(C)c3c2Cc2cc(OCC)c(OCCCO)cc2-3)c1
GI50 (A549): 94.4 nM
GI50 (HCT-116): 10.4 nM
GI50 (HepG2 [1]): 15.7 nM
IC50 [2]: 5800 nM

CCCOc1cc2c(cc1OCC)Cc1c(Nc3cccc(OCC)c3)nn(C)c1-2
GI50 (A549): 512 nM
GI50 (HCT-116): 129 nM
GI50 (HepG2 [1]): 397 nM
IC50 [2]: 14600 nM

CC(=O)O[C@H]1C(=O)[C@@]2(C)[C@H]([C@H](OC(=O)c3ccccc3)[C@]3(O)C[C@H](OC(=O)[C@H](O)[C@@H](NC(=O)c4ccccc4)c4ccccc4)C(C)=C1C3(C)C)[C@]1(OC(C)=O)CO[C@@H]1C[C@@H]2O [PACLITAXEL]
selectivity ratio at 72 h [3]: 12
GI50 at 72 h [4]: 30.8 nM
RatioGI50 [5]: 246
GI50 [6]: 935 nM

CCCOc1cc2c(cc1OCC(N)=O)Cc1c(Nc3cccc(OCC)c3)nn(C)c1-2
GI50 (A549): 25400 nM
GI50 (HCT-116): 1140 nM
GI50 (HepG2 [1]): 1960 nM
IC50 [2]: > 20000 nM

CCOc1cc2c(cc1OCC(=O)NC)-c1c(c(Nc3cccc(C#N)c3)nn1C)C2
GI50 (A549): 2040 nM
GI50 (HCT-116): 819 nM
GI50 (HepG2 [1]): 97.3 nM
IC50 [2]: > 20000 nM

CCOc1cc2c(cc1OCCCO)-c1c(c(Nc3cccc(C(=O)OC(C)C)c3)nn1C)C2
GI50 (A549): 164 nM
GI50 (HCT-116): 103 nM
GI50 (HepG2 [1]): 36.7 nM
IC50 [2]: 7700 nM

CCOc1cc2c(cc1OCCCO)-c1c(c(Nc3cccc(C(=O)O)c3)nn1C)C2
GI50 (A549): 18300 nM
GI50 (HCT-116): 5380 nM
GI50 (HepG2 [1]): > 20000 nM
IC50 [2]: > 20000 nM

CCCCOc1cc2c(cc1OCC(N)=O)-c1c(c(Nc3cccc(OCC)c3)nn1C)C2
GI50 (A549): 19900 nM
GI50 (HCT-116): 4770 nM
GI50 (HepG2 [1]): 2760 nM
IC50 [2]: > 20000 nM

CCOc1cc2c(cc1OCC(N)=O)-c1c(c(Nc3cccc(C(=O)OC(C)C)c3)nn1C)C2
GI50 (A549): 121 nM
GI50 (HCT-116): 36.4 nM
GI50 (HepG2 [1]): 25.3 nM
IC50 [2]: 8000 nM

CCOc1cc2c(cc1OCCCO)-c1c(c(Nc3cccc(C(=O)NC)c3)nn1C)C2
GI50 (A549): 1340 nM
GI50 (HCT-116): 1480 nM
GI50 (HepG2 [1]): 2350 nM
IC50 [2]: > 20000 nM

CCOc1cc2c(cc1OCCCO)-c1c(c(Nc3cccc(C(=O)OC)c3)nn1C)C2
GI50 (A549): 8.1 nM
GI50 (HCT-116): 12.3 nM
GI50 (HepG2 [1]): 7.1 nM
IC50 [2]: 5900 nM

CCOc1cccc(Nc2nn(C)c3c2Cc2cc(OCC)c(OCC(N)=O)cc2-3)n1
GI50 (A549): 62.5 nM
GI50 (HCT-116): 19 nM
GI50 (HepG2 [1]): 17.1 nM
IC50 [2]: 4100 nM

CCOc1ccc(Nc2nn(C)c3c2Cc2cc(OCC)c(OCC(N)=O)cc2-3)cc1
GI50 (A549): 15000 nM
GI50 (HCT-116): 4310 nM
GI50 (HepG2 [1]): 1910 nM
IC50 [2]: > 20000 nM

CCOc1cc2c(cc1OCC(N)=O)-c1c(c(Nc3cccc(C(=O)CC)c3)nn1C)C2
GI50 (A549): 21.4 nM
GI50 (HCT-116): 27 nM
GI50 (HepG2 [1]): 9.2 nM
IC50 [2]: 4100 nM

CCOc1cc2c(cc1OCCCO)-c1c(c(Nc3cccc(C(=O)CC)c3)nn1C)C2
GI50 (A549): 38.2 nM
GI50 (HCT-116): 24.5 nM
GI50 (HepG2 [1]): 13.6 nM
IC50 [2]: 5300 nM

CCOc1cccc(Nc2nn(C)c3c2Cc2cc(OCC)c(OCCCO)cc2-3)n1
GI50 (A549): 72 nM
GI50 (HCT-116): 27.1 nM
GI50 (HepG2 [1]): 15.5 nM
IC50 [2]: 5000 nM

COc1ccc(/C=C\c2cc(OC)c(OC)c(OC)c2)cc1O [COMBRETASTATIN A4]
selectivity ratio at 72 h [3]: 55
GI50 at 72 h [4]: 333 nM
GI50 (A549): 4.8 nM
GI50 (HCT-116): 2.4 nM
RatioGI50 [5]: 4
GI50 (HepG2 [1]): 6.1 nM
IC50 [2]: 2300 nM
GI50 [6]: 20.4 nM
inhibition at 0.01 µM (HepG2 [7]): 47%

CCOc1cccc(Nc2nn(C)c3c2Cc2cc(O)c(OCC(N)=O)cc2-3)c1
GI50 (A549): 15200 nM
GI50 (HCT-116): 4660 nM
GI50 (HepG2 [1]): 5330 nM
IC50 [2]: > 20000 nM

CCOc1cc2c(cc1OCCCO)-c1c(c(Nc3cccc(C#N)c3)nn1C)C2
GI50 (A549): 176 nM
GI50 (HCT-116): 151 nM
GI50 (HepG2 [1]): 42.9 nM
IC50 [2]: 9100 nM

CCOc1cccc(Nc2nn(C)c3c2Cc2cc(OC)c(OCC(N)=O)cc2-3)c1
GI50 (A549): 19.6 nM
GI50 (HCT-116): 26.5 nM
GI50 (HepG2 [1]): 15 nM
IC50 [2]: 13400 nM

CCOc1cc2c(cc1OCC(N)=O)-c1c(c(Nc3cccc(C(=O)NC)c3)nn1C)C2
GI50 (A549): 13100 nM
GI50 (HCT-116): 2100 nM
GI50 (HepG2 [1]): 642 nM
IC50 [2]: > 20000 nM

CCOc1cc2c(cc1OCC(N)=O)-c1c(c(Nc3cccc(C(=O)OC)c3)nn1C)C2
GI50 (A549): 3 nM
GI50 (HCT-116): 9.7 nM
GI50 (HepG2 [1]): 4.3 nM
IC50 [2]: 4500 nM

From ChEMBL document CHEMBL4699650, “SAR Investigation and Discovery of Water-Soluble 1-Methyl-1,4-dihydroindeno[1,2-c]pyrazoles as Potent Tubulin Polymerization Inhibitors” (J Med Chem, 2020)
